# Laboratory results: ChEMBL document CHEMBL1828575, “Design, synthesis and antiproliferative activities of biarylolefins based on polyhydroxylated and carbohydrate scaffolds” (Eur J Med Chem, 2011)
# What was measured:
# Type in all cases: functional
# PC-3 = experiment: Cytotoxicity against human PC3 cells assessed as cellular growth at 10 uM after 48 hrs by SRB assay
# Outline: (§1)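 NCI-60 panel lines grown in RPMI 1640 with 5% FBS and 2 mM L-glutamine. Plated at 5000–40,000 cells/well and preincubated 24 h at 37 °C, 5% CO₂, with time-zero plates fixed in TCA. Compounds, dissolved in DMSO and diluted in medium, were applied for 48 h. Cells were TCA-fixed (10% final for adherent, 16% for suspension) and stained with 0.4% SRB in 1% acetic acid. Dye was solubilised in 10 mM Tris base and read at 515 nm; growth was expressed as a percentage of untreated control.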
# SF-268 = experiment: Cytotoxicity against human SF268 cells assessed as cellular growth at 10 uM after 48 hrs by SRB assay; outline: as §1
# RPMI-8226 [1] = experiment: Cytotoxicity against human RPMI8226 cells assessed as cellular growth at 10 uM after 48 hrs by SRB assay; outline: as §1
# A549 [2] = experiment: Cytotoxicity against human A549 cells assessed as cellular growth at 10 uM after 48 hrs by SRB assay
# Outline: (§2)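 NCI60 single-dose screen of cells in RPMI 1640 with 5% FBS and 2 mM L-glutamine, preincubated 24 h at 37 °C, 5% CO₂. Cells were then exposed 48 h to compound added from DMSO stock. TCA-fixed, stained with 0.4% SRB in 1% acetic acid, dye solubilised in 10 mM Tris base and read at 515 nm. Growth is given as percent of untreated control.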
# HCT-116 = experiment: Cytotoxicity against human HCT116 cells assessed as cellular growth at 10 uM after 48 hrs by SRB assay; outline: as §2
# NCI-H460 = experiment: Cytotoxicity against human NCI-H460 cells assessed as cellular growth at 10 uM after 48 hrs by SRB assay; outline: as §1
# SNB-19 [3] = experiment: Cytotoxicity against human SNB19 cells assessed as cellular growth at 10 uM after 48 hrs by SRB assay; outline: as §1
# UACC-62 = experiment: Cytotoxicity against human UACC62 cells assessed as cellular growth at 10 uM after 48 hrs by SRB assay; outline: as §1
# OVCAR-4 = experiment: Cytotoxicity against human OVCAR4 cells assessed as cellular growth at 10 uM after 48 hrs by SRB assay; outline: as §1
# OVCAR-8 = experiment: Cytotoxicity against human OVCAR8 cells assessed as cellular growth at 10 uM after 48 hrs by SRB assay; outline: as §1
# ACHN [4] = experiment: Cytotoxicity against human ACHN cells assessed as cellular growth at 10 uM after 48 hrs by SRB assay; outline: as §2
# SNB-19 [5] = experiment: Antitumor activity against human SNB19 cells after 48 hrs by SRB assay; settings: SNB-19, 48 h
# Outline: (§3)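 NCI60 panel cells grown in RPMI 1640 with 5% FBS and 2 mM L-glutamine, plated at 5000–40,000 cells/well and preincubated 24 h at 37 °C, 5% CO₂. Compound was added from DMSO at five concentrations, 10-fold or 1/2 log dilutions, then incubated 48 h.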
# 786-0 = experiment: Antitumor activity against human 786-0 cells after 48 hrs by SRB assay; settings: 786-0, 48 h
# Outline: (§4)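 NCI60 panel in RPMI 1640 with 5% FBS and 2 mM L-glutamine. Cells were plated at 5000–40,000/well by doubling time, held 24 h, then time-zero plates were TCA-fixed. Five concentrations (10-fold or half-log dilutions of DMSO stocks) were applied for 48 h at 37 °C, 5% CO2. Cells were fixed with cold TCA (10% final adherent, 16% suspension) and stained with 0.4% SRB. Bound dye was dissolved in 10 mM Tris and read at 515 nm. GI50, TGI and LC50 were calculated per line.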
# MCF7 = experiment: Antitumor activity against human MCF7 cells after 48 hrs by SRB assay; settings: MCF7, 48 h; outline: as §4
# SN12C = experiment: Antitumor activity against human SN12C cells after 48 hrs by SRB assay; outline: as §3
# CAKI-1 = experiment: Antitumor activity against human Caki1 cells after 48 hrs by SRB assay; settings: CAKI-1, 48 h; outline: as §4
# ACHN [6] = experiment: Antitumor activity against human ACHN cells after 48 hrs by SRB assay; outline: as §4
# A498 = experiment: Antitumor activity against human A498 cells after 48 hrs by SRB assay; settings: A498, 48 h; outline: as §4
# SK-OV-3 = experiment: Antitumor activity against human SKOV3 cells after 48 hrs by SRB assay; settings: SK-OV-3, 48 h; outline: as §3
# HCC 2998 = experiment: Antitumor activity against human HCC2998 cells after 48 hrs by SRB assay; settings: HCC 2998, 48 h; outline: as §4
# NCI-H322M = experiment: Antitumor activity against human NCI-H322M cells after 48 hrs by SRB assay; outline: as §4
# A549 [7] = experiment: Antitumor activity against human A549 cells after 48 hrs by SRB assay; settings: A549, 48 h; outline: as §4
# RPMI-8226 [8] = experiment: Antitumor activity against human RPMI8226 cells after 48 hrs by SRB assay; settings: RPMI-8226, 48 h; outline: as §4
# [9] = read-out: LC50 (the source's name)
# [10] = read-out: pLC50 (the source's name) (converted)
smiles,measurement,setting,value
COc1ccc(/C(=C2\O[C@@H]([C@H]3COC(C)(C)O3)[C@H]3OC(C)(C)O[C@@H]23)c2cc(OC)c(OC)c(OC)c2)cc1O,Activity,PC-3,29.4%
same,Activity,SF-268,37.84%
same,Activity,RPMI-8226 [1],36.38%
same,Activity,A549 [2],80.05%
same,Activity,HCT-116,78.08%
same,Activity,NCI-H460,103.52%
same,Activity,SNB-19 [3],27.56%
same,Activity,UACC-62,82.85%
same,Activity,OVCAR-4,105.57%
same,Activity,OVCAR-8,96.09%
same,Activity,ACHN [4],49.46%
same,GI50,SNB-19 [5],2.49 µM
same,TGI,SNB-19 [5],6.08 µM
same,CC50,SNB-19 [5]; [9],> 100 µM
same,GI50,786-0,2.3 µM
same,LC50,786-0,8.6 µM
same,TGI,786-0,4.47 µM
same,GI50,MCF7; read-out: GI50,1.23 µM
same,CC50,MCF7; [9],> 100 µM
same,TGI,MCF7; read-out: TGI,> 100 µM
same,GI50,MCF7; read-out: pGI50 (converted),12.3 µM
same,CC50,MCF7; [10],> 100 µM
same,TGI,MCF7; read-out: pTGI (converted),> 100 µM
same,CC50,SN12C; [9],> 100 µM
same,TGI,SN12C; read-out: TGI,> 100 µM
same,GI50,SN12C; read-out: pGI50 (converted),8.91 µM
same,CC50,SN12C; [10],> 100 µM
same,TGI,SN12C; read-out: pTGI,> 100 µM
same,GI50,CAKI-1; read-out: GI50,14.6 µM
same,CC50,CAKI-1; [9],> 100 µM
same,TGI,CAKI-1; read-out: TGI,42.2 µM
same,GI50,CAKI-1; read-out: pGI50 (converted),14.8 µM
same,CC50,CAKI-1; [10],> 100 µM
same,TGI,CAKI-1; read-out: pTGI (converted),42.7 µM
same,GI50,ACHN [6]; read-out: GI50,15.4 µM
same,CC50,ACHN [6]; [9],> 100 µM
same,TGI,ACHN [6]; read-out: TGI,> 100 µM
same,GI50,ACHN [6]; read-out: pGI50 (converted),15.5 µM
same,CC50,ACHN [6]; [10],> 100 µM
same,TGI,ACHN [6]; read-out: pTGI,> 100 µM
same,GI50,A498; read-out: GI50,32.1 µM
same,CC50,A498; [9],> 100 µM
same,TGI,A498; read-out: TGI,97.4 µM
same,GI50,A498; read-out: pGI50 (converted),32.4 µM
same,CC50,A498; [10],> 100 µM
same,TGI,A498; read-out: pTGI (converted),97.7 µM
same,GI50,SK-OV-3; read-out: GI50,12.6 µM
same,CC50,SK-OV-3; [9],> 100 µM
same,TGI,SK-OV-3; read-out: TGI,91.7 µM
same,GI50,SK-OV-3; read-out: pGI50 (converted),12.6 µM
same,CC50,SK-OV-3; [10],> 100 µM
same,TGI,SK-OV-3; read-out: pTGI (converted),91.2 µM
same,GI50,HCC 2998; read-out: GI50,31.1 µM
same,CC50,HCC 2998; [9],> 100 µM
same,TGI,HCC 2998; read-out: TGI,80.4 µM
same,GI50,HCC 2998; read-out: pGI50 (converted),30.9 µM
same,CC50,HCC 2998; [10],> 100 µM
same,TGI,HCC 2998; read-out: pTGI (converted),81.3 µM
same,GI50,NCI-H322M; read-out: GI50,9.6 µM
same,CC50,NCI-H322M; [9],> 100 µM
same,TGI,NCI-H322M; read-out: TGI,> 100 µM
same,GI50,NCI-H322M; read-out: pGI50 (converted),9.55 µM
same,CC50,NCI-H322M; [10],> 100 µM
same,TGI,NCI-H322M; read-out: pTGI,> 100 µM
same,GI50,A549 [7]; read-out: GI50,22.7 µM
same,CC50,A549 [7]; [9],> 100 µM
same,TGI,A549 [7]; read-out: TGI,> 100 µM
same,GI50,A549 [7]; read-out: pGI50 (converted),22.9 µM
same,CC50,A549 [7]; [10],> 100 µM
same,TGI,A549 [7]; read-out: pTGI (converted),> 100 µM
same,LC50 (concentration killing 50% of starting cells),RPMI-8226 [8],> 100 µM
same,GI50,RPMI-8226 [8]; read-out: GI50,4.82 µM
same,TGI,RPMI-8226 [8]; read-out: TGI,34 µM
same,GI50,RPMI-8226 [8]; read-out: pGI50 (converted),4.79 µM
same,CC50,RPMI-8226 [8]; [10],> 100 µM
same,TGI,RPMI-8226 [8]; read-out: pTGI (converted),33.9 µM
